# In ChEMBL document CHEMBL1148398, “Design, synthesis, and biological evaluation of thio-containing compounds with serum HDL-cholesterol-elevating properties” (2004):
# How the values were obtained:
# Cricetinae gen. sp. [1] = test: Effect of compound on high-density lipoprotein cholesterol levels in 3rd group of cholesterol-fed male hamsters at 30 mg/kg/day after 14 days of treatment; assay type: functional, organism-based
# Rattus norvegicus [2] = test: Effect of compound on gain in body weight in 1st group of normal chow-fed male rats after a dose of 1 mg/kg/day; assay type: functional
# Procedure, shortened: (§1)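 Male Sprague–Dawley CD rats (60–80 g) on standard chow under a reversed 12 h light/dark cycle. Compound was suspended in 1.3% Tween 80/0.25% CMC and given as a single daily oral gavage dose for 4 days. Rats were fasted overnight and killed 24 h after the last dose. Serum ALT, AST, ALKP and LDH were read on a clinical analyzer. Weight gain was start versus end weight. Mean ± SEM, n = 6.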
# Rattus norvegicus [3] = test: Percent change in total plasma cholesterol following oral administration of compound in normal chow-fed rats at 100 mg/kg/day for 4 days; assay type: functional
# Procedure, shortened: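 Chow-fed male Sprague–Dawley CD rats, 60–80 g, gavaged 100 mg/kg/day for 4 days in 1.3% Tween 80/0.25% CMC. Fasted overnight, bled 24 h after the last dose. Total cholesterol and glycerol-blanked triglycerides read enzymatically; lipoproteins by FPLC with cholesterol per fraction. % change versus control; six per group, p < 0.05.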
# Rattus norvegicus [4] = test: Effect of compound on alanine aminotransferase (ALT) levels in 2nd group of normal chow-fed male rats after a dose of 2 mg/kg/day; assay type: functional, organism-based; procedure, shortened: as §1
# Rattus norvegicus [5] = test: Effect of compound on relative liver weight in 2nd group of normal chow-fed male rats after a dose of 2 mg/kg/day; assay type: functional
# Procedure, shortened: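 Chow-fed male Sprague–Dawley CD rats, 60–80 g, dosed by oral gavage once daily for 4 days in 1.3% Tween 80/0.25% CMC. Fasted overnight and sacrificed 24 h after the last dose. Liver weight expressed as % of body weight at termination. Six per group, mean ± SEM.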
# Rattus norvegicus [6] = test: Effect of compound on high-density lipoprotein cholesterol levels in 6th group of normal chow-fed male rats after a dose of 50 mg/kg/day; assay type: functional, organism-based
# Rattus norvegicus [7] = test: Effect of compound on thyroxine levels in 6th group of normal chow-fed male rats after a dose of 50 mg/kg/day; assay type: functional, organism-based
# Procedure, shortened: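 Male Sprague–Dawley CD rats, 60–80 g, on standard chow with reverse 12 h light/dark cycle. One oral gavage dose daily for 4 days, suspended in 1.3% Tween 80 and 0.25% CMC. Fasted overnight; sacrificed 24 h after the last dose. Serum TC on clinical analyzer, lipoproteins by FPLC with cholesterol per fraction, T4 on analyzer. Mean ± SEM, six rats per group.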
# Rattus norvegicus [8] = test: Effect of compound on lactic dehydrogenase (LDH) levels in 6th group of normal chow-fed male rats after a dose of 50 mg/kg/day; assay type: functional, organism-based
# Procedure, shortened: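 Male Sprague–Dawley CD rats, 60–80 g, on chow with a reverse 12 h light/dark cycle. Given one oral gavage dose daily for 4 days, suspended in 1.3% Tween 80/0.25% CMC. Fasted overnight and sacrificed 24 h after the last dose for blood and liver. Serum liver enzymes read on a clinical analyzer. Six per group, mean ± SEM.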
# Rattus norvegicus [9] = test: Effect of compound on very low-density lipoprotein cholesterol levels in 7th group of normal chow-fed male rats after a dose of 100 mg/kg/day; assay type: functional, organism-based
# Procedure, shortened: (§2)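 Male Sprague–Dawley CD rats (60–80 g) on Purina 5001 chow with a reverse 12 h light/dark cycle. Dosed once daily by oral gavage for 4 days, suspended in 1.3% Tween 80 / 0.25% CMC. Fasted overnight and bled 24 h after the last dose. Serum TC and glycerol-blanked TG measured enzymatically; VLDL-C by FPLC fractionation with cholesterol assay. n=6, mean ± SEM.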
# Rattus norvegicus [10] = test: Effect of compound on very low-density lipoprotein cholesterol levels in 5th group of normal chow-fed male rats after a dose of 20 mg/kg/day; assay type: functional, organism-based; procedure, shortened: as §2
# Rattus norvegicus [11] = test: Effect of compound on triglycerides level in 2nd group of normal chow-fed male rats after a dose of 2 mg/kg/day; assay type: functional, organism-based; procedure, shortened: as §2
# [12] = Effect on serum lipids in 7th group of normal chow-fed male rats after a dose of 100 mg/kg/day was evaluated as ratio of total plasma cholesterol levels to high-density lipoprotein cholesterol levels; assay type: functional
# Procedure, shortened: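 Male Sprague–Dawley CD rats, 60–80 g, chow-fed, dosed by oral gavage daily for 4 days in 1.3% Tween 80/0.25% CMC. Fasted overnight, bled 24 h after the last dose. Serum total cholesterol by enzymatic reagent; HDL-C from cholesterol in FPLC fractions; TPC/HDL-C ratio calculated. Six per group, mean ± SEM.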
# [13] = Effect on serum lipids in 1st group of cholesterol-fed male hamsters at 3 mg/kg/day after 14 days of treatment was evaluated as ratio of total cholesterol levels to high-density lipoprotein cholesterol levels; assay type: functional
# Procedure, shortened: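 Male Syrian Golden hamsters on chow plus 0.25% cholesterol, 2 weeks before and during dosing. Oral gavage for 14 days in 2% Tween 80/saline. Fasted 4 h before sacrifice. Serum total cholesterol measured enzymatically; HDL-C from cholesterol in FPLC lipoprotein fractions; TC/HDL-C ratio calculated. Six per group, mean ± SEM.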
# Rattus norvegicus [14] = test: Effect of compound on alanine aminotransferase (ALT) levels in 4th group of normal chow-fed male rats after a dose of 10 mg/kg/day
# Cricetinae gen. sp. [15] = test: Effect of compound on lactic dehydrogenase (LDH) levels in 3rd group of cholesterol-fed male hamsters at 30 mg/kg/day after 14 days of treatment; details: Mesocricetus auratus
# Cricetinae gen. sp. [16] = test: Effect of compound on alanine aminotransferase (ALT) levels in 1st group of cholesterol-fed male hamsters at 3 mg/kg/day after 14 days of treatment; details: Mesocricetus auratus
# Cricetinae gen. sp. [17] = test: Effect of compound on aspartate aminotransferase (AST) levels in 1st group of cholesterol-fed male hamsters at 3 mg/kg/day after 14 days of treatment; details: Mesocricetus auratus
structure (smiles),measurement,setting,value
CCN1CC(=O)N(c2cc(Cl)ccc2C)C1=S,Serum level,Cricetinae gen. sp. [1],156 mg/dL
same,Body weight,Rattus norvegicus [2],26.3 g
same,Change,Rattus norvegicus [3],72.8%
same,Level,Rattus norvegicus [4],59 U l-1
same,Relative liver weight,Rattus norvegicus [5],3.9%
same,Serum level,Rattus norvegicus [6],61 mg/dL
same,Serum level,Rattus norvegicus [7],3.47 µg/dL
same,Level,Rattus norvegicus [8],815 U l-1
same,Serum level,Rattus norvegicus [9],5.7 mg/dL
same,Serum level,Rattus norvegicus [10],5.3 mg/dL
same,Serum level,Rattus norvegicus [11],15 mg/dL
same,Ratio,[12],1.56
same,Ratio,[13],3.14
same,Level,Rattus norvegicus [14],58 U l-1
same,Level,Cricetinae gen. sp. [15],823 U l-1
same,Level,Cricetinae gen. sp. [16],182 U l-1
same,Level,Cricetinae gen. sp. [17],312 U l-1
